Hits are enriched below; roughly 3% of the tested compounds scored in any of these assays.
MEKK2 mut-MEK5: MEK5 binding signal on mutant MEKK2 PB1, primary screen, biochemical, multiplex bead flow cytometry, Alexa488-MEK5 | AID 1530, 2009 | hit rate 0.35% among 290,000 | Alexa488-MEK5 binding to MEKK2 mutant | percent response, % at 10 µM; in the data active means percent response above about 24%, passing the limit was not always enough
MEKK2wt PB1 HTS: modulators of MEK5 binding to wildtype MEKK2, primary screen, biochemical, multiplex bead flow cytometry, Alexa488-MEK5; binding response (% of control), % at 10 µM; Alexa488-MEK5 binding to MEKK2 WT; actives lie on both sides; hit rate 1.1% among 290,000; AID 1531, 2009; in the data active means binding response below about 67% or above about 130%
MEKK3 PB1 HTS: modulators of MEKK3-MEK5 PB1 binding, primary screen, biochemical, wildtype MEKK3, multiplex bead flow cytometry, Alexa488-MEK5; Mitogen-activated protein kinase kinase kinase 3 (Homo sapiens), Q99759; bead-based flow cytometry, Alexa488-MEK5 binding to MEKK3; actives lie on both sides; 0 = blocked by unlabeled MEK5, 100 = vehicle; binding response (% of control), % at 10 µM; hit rate 1.4% among 290,000;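 active means binding response more than 3 SD above or below the average of its plate-row segment, actives on both sides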;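 further: Alexa488 bead fluorescence after subtracting the streptavidin-only scavenger bead signal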
Target sequence (Q99759 whole entry, looked up): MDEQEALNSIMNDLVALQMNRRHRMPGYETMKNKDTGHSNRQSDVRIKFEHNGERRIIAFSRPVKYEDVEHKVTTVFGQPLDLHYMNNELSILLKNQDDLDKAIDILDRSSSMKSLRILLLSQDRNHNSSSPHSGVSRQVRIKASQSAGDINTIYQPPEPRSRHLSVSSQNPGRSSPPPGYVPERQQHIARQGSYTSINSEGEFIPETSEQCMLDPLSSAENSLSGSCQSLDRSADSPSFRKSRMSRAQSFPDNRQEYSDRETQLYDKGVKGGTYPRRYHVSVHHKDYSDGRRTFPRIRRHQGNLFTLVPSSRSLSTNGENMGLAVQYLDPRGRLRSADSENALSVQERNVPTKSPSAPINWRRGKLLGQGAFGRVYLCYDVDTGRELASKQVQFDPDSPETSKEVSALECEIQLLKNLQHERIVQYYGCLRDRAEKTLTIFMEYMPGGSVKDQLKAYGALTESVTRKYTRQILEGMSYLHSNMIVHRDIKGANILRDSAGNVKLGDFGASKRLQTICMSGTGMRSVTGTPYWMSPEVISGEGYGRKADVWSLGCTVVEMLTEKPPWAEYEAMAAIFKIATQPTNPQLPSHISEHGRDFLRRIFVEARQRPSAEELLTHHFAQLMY
Apaf1 inhib: inhibitors of human Apaf-1 apoptosome, primary screen, biochemical, DEVD-Rh110 fluorescence, uHTS; Apoptotic protease-activating factor 1 (Homo sapiens), O14727; reconstituted apoptosome caspase-3 activity; inhibition, % at 20 µM; hit rate 0.71% among 330,000; AID 489030, 2010; active means inhibition of at least 40% at 20 µM;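 further: plate controls were DMSO wells for no effect and DEVD-CHO caspase inhibitor wells for full effect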
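Medium: Hepes buffer, pH 7.5 / System: biochemical Apaf-1 apoptosome reconstitution / Measured by: Rh110 fluorescence, excitation 480 nm, emission 540 nm / Times: compound with Apaf-1, dATP, procaspase-3 30 min, then 50 min reaction, room temperature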
UCH37 inh: inhibitors of human UCH37 deubiquitinase, primary screen, biochemical, Ub-AMC cleavage, fluorescence; Ubiquitin carboxyl-terminal hydrolase isozyme L5 (Homo sapiens), Q9Y5K5; purified proteasome/UCH37; inhibition, % (no concentration beside the values); hit rate 0.33% among 330,000;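 active means mean inhibition over replicate wells above about 20%, limit read from the data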;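 further: 0% = compound-free wells with enzyme and 100% = wells lacking proteasome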
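Material: Human UCH37 enzyme supplied as purified proteasome complex | Schedule: 30 min compound-proteasome preincubation then 25 min substrate reaction, room temperature | Detection: AMC fluorescence from Ub-AMC cleavage, excitation 355 nm, emission 460 nm | Benchmarks: Wells without proteasome as full block, compound-free enzyme plus substrate as uninhibited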
UBC13 inh: UBC13 polyubiquitin chain formation inhibitors, primary screen, biochemical, TR-FRET, uHTS; inhibition, % at 20 µM; hit rate 0.47% among 330,000; in the data active means inhibition above about 45%, passing the limit was not always enough
MEKK2wt confirm: modulators of MEK5 binding to wildtype MEKK2, confirmation, biochemical, single concentration, multiplex bead flow cytometry. shares compounds with MEKK3 PB1 HTS. Alexa488-MEK5 binding to MEKK2 WT; actives lie on both sides. hit rate 2.4% among 5,900. binding response (% of control), % at 10 µM; in the data active means binding response below about 16% or above about 210%; inactive means in between
MEKK2mut confirm: mutant MEKK2 PB1-MEK5 binding signal retest – biochemical, single concentration, multiplex bead flow cytometry, confirmation. shares compounds with MEKK3 PB1 HTS. Alexa488-MEK5 binding to MEKK2 mutant. percent response, % at 10 µM. hit rate 2% among 5,900; in the data active means percent response mostly above about 71%, no sharp cut-off; inactive means mostly below about 38%;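 further: higher means compound restores mutant binding toward wildtype level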
MEKK3 confirm: MEKK3 wild-type PB1 binding to MEK5, inhibitors, confirmation, biochemical, bead multiplex flow cytometry, single concentration, wildtype. shares compounds with MEKK3 PB1 HTS. Alexa488-MEK5 binding to MEKK3; stronger effect = lower value. binding response (% of control), % at 10 µM. hit rate 1.8% among 5,900. AID 1894, 2009;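 active means binding response below 72% of control, or above a set upper limit, though filed actives all read lower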;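 further: 100% = DMSO only wells and 0% = binding blocked by excess unlabeled MEK5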
Active calls of the source: *; i = inactive; ? = inconclusive; . = not tested or not shown; [ ] = dose if it differs, or a comment.

SMILES	MEKK2 mut-MEK5	MEKK2wt PB1 HTS	MEKK3 PB1 HTS	Apaf1 inhib	UCH37 inh	UBC13 inh	MEKK2wt confirm	MEKK2mut confirm	MEKK3 confirm
CN1CCN(N=Cc2ccc(N(c3ccccc3)c3ccccc3)cc2)CC1	.	.	.	.	-34	.	.	.	.
CCOCCCNC(=O)CN1C(=O)COc2ccc(S(=O)(=O)N3CCCC3)cc21	-6	97	97	-6	3	-9	.	.	.
CSc1ncc(Cl)c(C(=O)Nc2cccc3ccccc23)n1	0	102	128*	-4	.	-8	101	-2	99
CCC(/C=C1\Sc2ccc(OC)cc2N1CCO)=C\c1sc2ccc(OC)cc2[n+]1CCO	-27	1.0*[inhibitor]	36*[inhibitor]	23	10	40	1.0*[inhibitor]	-35	39*
Cc1cc2cc(CNC(=O)NC3CCCCC3)ccc2[nH]1	51*	.	62*[inhibitor]	-8	2	-1	70	3	65*
c1ccc(Cn2nnc3c(NCC4CCCO4)ncnc32)cc1 (centres undefined)	-8	65	61*[inhibitor]	-19	3	4	106	10	107
CCc1sc(C(=O)N2CCc3ccccc32)cc1C	-1	106	114	2	5	11	.	.	.
Cc1cc(C)c2c(=O)[nH]c(SCC(=O)NCCc3ccccc3)nc2n1	13	106	116	6	-20	0	.	.	.
Cc1cccc(OCc2nnc(SCc3nc4ccccc4c(=O)[nH]3)o2)c1	2	100	98	10	1	-13	.	.	.
COCc1cc(=O)[nH]c(SCC(=O)Nc2ccccc2)n1	-2	101	97	0	2	-2	.	.	.
Cn1c(=O)c2cc(S(=O)(=O)NCCC(=O)Nc3ccccc3F)ccc2n(C)c1=O	-5	104	101	-11	-1	7	.	.	.
c1cc2c(cc1C1CCCCC1)c1c3n2CCN=C3CCC1	19	135*	83	31	0	34	115	8	103
Nc1ccccc1SC1CC(=O)N(c2ccccc2Cl)C1=O (centres undefined)	-24	59	49*[inhibitor]	6	.	9	101	7	102
COc1ccc(CCC(=O)Nc2cc([N+](=O)[O-])ccc2OC)cc1	-1	98	102	3	6	-9	.	.	.
CCN(C(=O)c1cc2c(=O)[nH]c3ccc(C)cc3c2s1)c1ccc(F)cc1	25	113	129*	1	-21	-7	95	-2	95
O=C(CSc1nc(C2CCCCC2)nc2ccccc12)NCc1ccco1	-28	-1.0*[inhibitor]	2.0*[inhibitor]	11	5	-2	109	7	110
O=C(C[n+]1cccc2ccccc21)c1ccc(Br)cc1	234*	.	24*[inhibitor]	11	3	2	107	1	91
Clc1ccccc1OCc1nn[nH]n1	27	118	131*	-8	3	-5	107	2	103
CCOC(=O)c1ccc(N2C(=O)CC(NNC(=O)c3ccc(Br)s3)C2=O)cc1 (centres undefined)	-2	101	97	10	4	?	.	.	.
COc1ccc(-n2c(N)c(-c3nc4ccccc4n3C)sc2=S)cc1	-13	82	69*[inhibitor]	8	2	-21	100	-1	100
O=C(Nc1cc(C(F)(F)F)ccc1N1CCOCC1)c1n[nH]c(=O)c2ccccc12	3	96	101	-38	2	11	.	.	.
O=C(C/C=N/OCc1c(Cl)cccc1Cl)c1ccccc1	-6	93	93	11	.	1	.	.	.
CCCCN(C(=O)CSc1nnc2ccccn12)c1c(N)n(Cc2ccccc2)c(=O)[nH]c1=O	0	106	128*	-3	1	-5	108	7	102
CSC(=S)NN=Cc1ccc(N(C)C)cc1	.	.	.	.	1	.	.	.	.
CCCNC(=O)C(NS(=O)(=O)c1cccc2nsnc12)c1ccccc1 (centres undefined)	1	97	98	1	2	0	.	.	.
SMILES	MEKK2 mut-MEK5	MEKK2wt PB1 HTS	MEKK3 PB1 HTS	Apaf1 inhib	UCH37 inh	UBC13 inh	MEKK2wt confirm	MEKK2mut confirm	MEKK3 confirm
Cc1ccc(NC(=O)CCNS(=O)(=O)c2ccccc2)c(C(=O)c2ccccc2)c1	1	110	138*	3	5	-7	100	2	104
O=C(c1ccc(Cl)cc1)C1CCCN(Cc2cnn(-c3ccccc3)c2)C1 (centres undefined)	36	148*	100	-6	0	6	126	14	105
CC(C)c1ccc(N(C)C(=O)Cc2c(C(=O)O)n(C)c3ccccc23)cc1	-15	-1.0*[inhibitor]	1.0*[inhibitor]	5	4	-5	100	1	100
CC(C)c1ccc(C2N3CC4([N+](=O)[O-])CN2CC([N+](=O)[O-])(C3)C4(C)C)cc1 (centres undefined)	-1	95	71*[inhibitor]	-14	3	7	95	-8	96
O=C1CN(S(=O)(=O)c2cc(C(F)(F)F)ccc2Cl)CCN1	.	.	.	4	1	0	.	.	.
OCCn1c(C(F)(F)F)nc2ccccc21	-4	100	106	-13	6	4	.	.	.
CCN1CCN(C(CNS(=O)(=O)c2ccc(Cl)cc2)c2ccccc2)CC1 (centres undefined)	4	112	105	0	2	8	.	.	.
C=CCN(C(=O)CNC(=O)c1ccco1)C(C(=O)NC1CCCCC1)c1ccccc1 (centres undefined)	1	101	99	4	4	-7	.	.	.
CCOc1ccc(CN2CCN(Cc3cnn(CC)c3C)CC2CCO)cc1 (centres undefined)	-13	53	48*[inhibitor]	5	4	-5	98	-3	99
Cc1cc(=O)[nH]c2ccccc12	8	116	118	-4	2	-4	.	.	.
Cc1cccc(OCC(=O)Nc2ccccc2C(=O)N2CCOCC2)c1	1	108	130*	0	-5	10	97	-1	98
C[n+]1c2n(c3ccccc31)N=C(c1ccc(-c3ccccc3)cc1)CS2	6	159*	112	27	12	17	120	-22	89

Assay outcomes (PubChem BioAssay)
